Columns and labels:
Format in all cases: functional, cell-based
SMMC-7721 = test: Cytotoxicity against human SMMC7721 cells after 48 hrs by MTT assay; details: SMMC-7721, 48 h
How it was run: (§1)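 MTT viability read-out on a human tumour panel: HL-60 leukaemia, SMMC-7721 hepatoma, A-549 lung, MCF-7 breast and SW480 colon carcinoma. Camptothecin and cisplatin were run alongside as positive controls. Potency is reported as the half-maximal inhibitory concentration (IC50) in μmol L-1.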

SW480 = test: Cytotoxicity against human SW480 cells after 48 hrs by MTT assay; details: SW480, 48 h; how it was run: as §1
A549 = test: Cytotoxicity against human A549 cells after 48 hrs by MTT assay; details: A549, 48 h; how it was run: as §1
HL-60 = test: Cytotoxicity against human HL60 cells after 48 hrs by MTT assay; details: HL-60, 48 h; how it was run: as §1
MCF7 = test: Cytotoxicity against human MCF7 cells after 48 hrs by MTT assay; details: MCF7, 48 h; how it was run: as §1

Row | Compound | IC50 (SMMC-7721) | IC50 (SW480) | IC50 (A549) | IC50 (HL-60) | IC50 (MCF7)
1 | CC[C@@]1(OC(=O)CCCCCNC(=O)CCCC[C@@H]2SC[C@@H]3NC(=O)N[C@@H]32)C(=O)OCc2c1cc1n(c2=O)Cc2cc3ccccc3nc2-1 | 15.3 µM | > 40 µM | 19.9 µM | 6.57 µM | 21.5 µM
2 | CC[C@@]1(OC(=O)CCCC[C@@H]2SC[C@@H]3NC(=O)N[C@@H]32)C(=O)OCc2c1cc1n(c2=O)Cc2cc3ccccc3nc2-1 | 7.69 µM | 12.5 µM | 3.47 µM | 2.3 µM | 18.2 µM
3 | CCc1c2c(nc3ccccc13)-c1cc3c(c(=O)n1C2)COC(=O)[C@@]3(CC)OC(=O)CCCC[C@@H]1SC[C@@H]2NC(=O)N[C@@H]21 | 3.28 µM | 8.73 µM | 1.14 µM | 1.81 µM | 4.26 µM
4 | CC[C@@]1(OCc2cn(CCOCCOCCOCCOCCOCCNC(=O)CCCC[C@@H]3SC[C@@H]4NC(=O)N[C@@H]43)nn2)C(=O)OCc2c1cc1n(c2=O)Cc2cc3ccccc3nc2-1 | > 40 µM | > 40 µM | > 40 µM | > 40 µM | > 40 µM
5 | CC[C@@]1(O)C(=O)OCc2c1cc1n(c2=O)Cc2cc3cc(OC(=O)CCCC[C@@H]4SC[C@@H]5NC(=O)N[C@@H]54)ccc3nc2-1 | 3.32 µM | 0.55 µM | 1.23 µM | 3.19 µM | 2.3 µM
6 | CCc1c2c(nc3ccc(OC(=O)CCCC[C@@H]4SC[C@@H]5NC(=O)N[C@@H]54)cc13)-c1cc3c(c(=O)n1C2)COC(=O)[C@]3(O)CC | 1.55 µM | 0.13 µM | 0.52 µM | 3.31 µM | 0.8 µM
7 | CC[C@@]1(O)C(=O)OCc2c1cc1n(c2=O)Cc2cc3cc(OC(=O)CCCCCNC(=O)CCCC[C@@H]4SC[C@@H]5NC(=O)N[C@@H]54)ccc3nc2-1 | 1.85 µM | 0.45 µM | 0.75 µM | 1.14 µM | 0.34 µM
8 | CCc1c2c(nc3ccccc13)-c1cc3c(c(=O)n1C2)COC(=O)[C@@]3(CC)OC(=O)CCCCCNC(=O)CCCC[C@@H]1SC[C@@H]2NC(=O)N[C@@H]21 | 12.2 µM | 16.2 µM | 3.08 µM | 0.84 µM | 1.94 µM
9 | CCc1c2c(nc3ccc(OC(=O)CCCCCNC(=O)CCCC[C@@H]4SC[C@@H]5NC(=O)N[C@@H]54)cc13)-c1cc3c(c(=O)n1C2)COC(=O)[C@]3(O)CC | 1.14 µM | 1.48 µM | 0.23 µM | 0.76 µM | 0.4 µM
10 | CC[C@@]1(OCc2cn(CCOCCOCCNC(=O)CCCC[C@@H]3SC[C@@H]4NC(=O)N[C@@H]43)nn2)C(=O)OCc2c1cc1n(c2=O)Cc2cc3ccccc3nc2-1 | 4.77 µM | 6.05 µM | 3.63 µM | 0.72 µM | 3.47 µM
11 | CCc1c2c(nc3ccccc13)-c1cc3c(c(=O)n1C2)COC(=O)[C@@]3(CC)OCc1cn(CCOCCOCCOCCOCCOCCNC(=O)CCCC[C@@H]2SC[C@@H]3NC(=O)N[C@@H]32)nn1 | 4.1 µM | 0.57 µM | 5.18 µM | 4.77 µM | 9.21 µM
12 | CCc1c2c(nc3ccccc13)-c1cc3c(c(=O)n1C2)COC(=O)[C@@]3(CC)OCc1cn(CCOCCOCCNC(=O)CCCC[C@@H]2SC[C@@H]3NC(=O)N[C@@H]32)nn1 | > 40 µM | > 40 µM | > 40 µM | > 40 µM | > 40 µM
13 | CC[C@@]1(O)C(=O)OCc2c1cc1n(c2=O)Cc2cc3ccccc3nc2-1 [CAMPTOTHECIN] | 0.45 µM | 0.29 µM |  | < 0.064 µM | 

From ChEMBL document CHEMBL4371030, “Synthesis and antitumor activity of biotinylated camptothecin derivatives as potent cytotoxic agents” (Bioorg Med Chem Lett, 2019)
